Experimental data as given in ChEMBL document CHEMBL1156597, “Structure-activity relationship of kahalalide F synthetic analogues” (J Med Chem, 2008).

Tests used:
[1] = Cytotoxicity against human IGROV cells after 48 hrs by SRB assay; assay type: functional; details: for CC50: read-out: LC50 (the source's name)
Summary of the method: (§1)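 Cells grown in RPMI 1640 with 10% FBS and penicillin/streptomycin at 37 °C and 5% CO₂, trypsinized, then seeded at 5 × 10³/well. After 18 h drug-free attachment, samples in DMSO/EtOH/PBS (0.5:0.5:99) were added for 48 h continuous exposure. Cells were fixed with cold TCA (1 h, 4 °C) and stained with SRB (10 min). Tris-solubilized stain read at 490 nm. Triplicate wells, mean ± SD; GI₅₀ derived.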

LoVo [2] = assay: Cytotoxicity against human doxorubicin resistant LoVo cells after 48 hrs by SRB assay; assay type: functional; details: for CC50: read-out: LC50 (the source's name); summary of the method: as §1
HT-29 = assay: Cytotoxicity against human HT29 cells after 48 hrs by SRB assay; assay type: functional, cell-based; details: Homo sapiens, HT-29, 48 h; for CC50: read-out: LC50 (the source's name); summary of the method: as §1
LoVo [3] = assay: Cytotoxicity against human LoVo cells after 48 hrs by SRB assay; assay type: functional; details: for CC50: read-out: LC50 (the source's name)
DU-145 = assay: Cytotoxicity against human DU145 cells after 48 hrs by SRB assay; assay type: functional, cell-based; details: Homo sapiens, DU-145, 48 h; for CC50: read-out: LC50 (the source's name); summary of the method: as §1
HeLa = assay: Cytotoxicity against human HeLa cells after 48 hrs by SRB assay; assay type: functional; details: for CC50: read-out: LC50 (the source's name); summary of the method: as §1
PANC-1 = assay: Cytotoxicity against human PANC1 cells after 48 hrs by SRB assay; assay type: functional; details: PANC-1, 48 h; for CC50: read-out: LC50 (the source's name); summary of the method: as §1
SK-MEL-28 = assay: Cytotoxicity against human SK-MEL-28 cells after 48 hrs by SRB assay; assay type: functional, cell-based; details: Homo sapiens, SK-MEL-28, 48 h; for CC50: read-out: LC50 (the source's name); summary of the method: as §1
LNCaP = assay: Cytotoxicity against human LNcaP cells after 48 hrs by SRB assay; assay type: functional; details: for CC50: read-out: LC50 (the source's name); summary of the method: as §1
A549 = assay: Cytotoxicity against human A549 cells after 48 hrs by SRB assay; assay type: functional, cell-based; details: Homo sapiens, A549, 48 h; summary of the method: as §1
K562 = assay: Cytotoxicity against human K562 cells after 48 hrs by SRB assay; assay type: functional; details: K562, 48 h; for CC50: read-out: LC50 (the source's name); summary of the method: as §1
[4] = Cytotoxicity against human IGROV-ET cells after 48 hrs by SRB assay; assay type: functional; details: for CC50: read-out: LC50 (the source's name); summary of the method: as §1
[5] = Cytotoxicity against human HeLa-APL cells after 48 hrs by SRB assay; assay type: functional; summary of the method: as §1
SK-BR-3 = assay: Cytotoxicity against human SKBR3 cells after 48 hrs by SRB assay; assay type: functional; details: SK-BR-3, 48 h; for GI50: read-out: GI50; for CC50: read-out: LC50 (the source's name); summary of the method: as §1

C/C=C1\NC(=O)[C@H](Cc2c[nH]c3ccccc23)NC(=O)[C@@H](C(C)C)NC(=O)[C@@H]([C@H](C)CC)NC(=O)[C@H](NC(=O)[C@H](NC(=O)[C@H](CCCN)NC(=O)[C@H]2CCCN2C(=O)[C@H](NC(=O)[C@@H](NC(=O)[C@@H](NC(=O)[C@H](NC(=O)CCCC(C)C)C(C)C)[C@@H](C)O)C(C)C)C(C)C)[C@H](C)CC)[C@H](C)OC(=O)[C@H](C(C)C)NC1=O
GI50 [1]: 71.8 nM | GI50 ([1]; read-out: GI50): 87.5 nM | CC50 [1]: 57.4 nM | GI50 (LoVo [2]): 507 nM | TGI (LoVo [2]): 659 nM | CC50 (LoVo [2]): 1470 nM | GI50 (HT-29): 1050 nM | TGI (HT-29): 1510 nM | CC50 (HT-29): 1190 nM | GI50 (LoVo [3]): 628 nM | TGI (LoVo [3]): 957 nM | CC50 (LoVo [3]): 1430 nM | GI50 (DU-145): 823 nM | GI50 (DU-145; read-out: GI50): 832 nM | CC50 (DU-145): 785 nM | GI50 (HeLa): 1360 nM | TGI (HeLa): 1130 nM | CC50 (HeLa): 935 nM | CC50 (PANC-1): 2390 nM | CC50 (SK-MEL-28): 1390 nM | GI50 (LNCaP): 2060 nM | TGI (LNCaP): 1610 nM | CC50 (LNCaP): 1400 nM | LC50 (A549): 1380 nM | TGI (A549): 1490 nM | GI50 (A549; read-out: GI50): 1610 nM | GI50 (K562): 4840 nM | TGI (K562): 4700 nM | CC50 (K562): 2550 nM | GI50 [4]: 439 nM | GI50 ([4]; read-out: GI50): 461 nM | CC50 [4]: 418 nM | GI50 [5]: 1360 nM | LC50 (concentration giving 50% net cell kill) [5]: 975 nM | TGI [5]: 1150 nM | TGI (SK-BR-3): 383 nM | GI50 (SK-BR-3): 345 nM | CC50 (SK-BR-3): 425 nM

C/C=C1\NC(=O)[C@H](Cc2ccccc2)NC(=O)[C@@H](C(C)C)NC(=O)[C@@H]([C@H](C)CC)NC(=O)[C@H](NC(=O)[C@H](NC(=O)[C@H](CCCN)NC(=O)[C@H]2CCCN2C(=O)[C@H](NC(=O)[C@@H](NC(=O)[C@@H](NC(=O)[C@H](NC(=O)CC[C@@H](C)[C@H]2CC[C@H]3[C@@H]4CC[C@@H]5C[C@H](OC(=O)C(F)(F)F)CC[C@]5(C)[C@H]4CC[C@]23C)C(C)C)[C@@H](C)OC(=O)C(F)(F)F)C(C)C)C(C)C)[C@H](C)CC)[C@H](C)OC(=O)[C@H](C(C)C)NC1=O
GI50 [1]: 384 nM | GI50 ([1]; read-out: GI50): 405 nM | CC50 [1]: 317 nM | GI50 (LoVo [2]): 336 nM | TGI (LoVo [2]): 381 nM | CC50 (LoVo [2]): 2110 nM | GI50 (HT-29): 463 nM | TGI (HT-29): 479 nM | CC50 (HT-29): 921 nM | GI50 (LoVo [3]): 285 nM | TGI (LoVo [3]): 337 nM | CC50 (LoVo [3]): 614 nM | GI50 (DU-145): 683 nM | GI50 (DU-145; read-out: GI50): 698 nM | CC50 (DU-145): 663 nM | CC50 (HeLa): 789 nM | GI50 (PANC-1): 1660 nM | TGI (PANC-1): 1370 nM | CC50 (PANC-1): 1370 nM | GI50 (SK-MEL-28): 158 nM | GI50 (SK-MEL-28; read-out: GI50): 201 nM | CC50 (SK-MEL-28): 124 nM | GI50 (LNCaP): 729 nM | TGI (LNCaP): 783 nM | CC50 (LNCaP): 838 nM | GI50 (A549): 890 nM | LC50 (A549): 835 nM | GI50 (A549; read-out: GI50): 946 nM | GI50 (K562): 1070 nM | TGI (K562): 857 nM | CC50 (K562): 1220 nM | GI50 [4]: 700 nM | GI50 ([4]; read-out: GI50): 638 nM | CC50 [4]: 2030 nM | LC50 (concentration giving 50% net cell kill) [5]: 710 nM | TGI (SK-BR-3): 116 nM | GI50 (SK-BR-3): 78.4 nM | CC50 (SK-BR-3): 185 nM

C/C=C1\NC(=O)[C@H](Cc2ccccc2)NC(=O)[C@@H](C(C)C)NC(=O)[C@@H]([C@H](C)CC)NC(=O)[C@H](NC(=O)[C@H](NC(=O)[C@H](CCCN)NC(=O)[C@H]2CCCN2C(=O)[C@H](NC(=O)[C@@H](NC(=O)[C@@H](NC(=O)[C@H](NC(=O)CC[C@@H](C)CC)C(C)C)[C@@H](C)O)C(C)C)C(C)C)[C@H](C)CC)[C@H](C)OC(=O)[C@H](C(C)C)NC1=O
TGI [1]: 1020 nM | GI50 ([1]; read-out: GI50): 827 nM | CC50 [1]: 1220 nM | GI50 (LoVo [2]): 249 nM | TGI (LoVo [2]): 250 nM | CC50 (LoVo [2]): 1040 nM | GI50 (HT-29): 730 nM | TGI (HT-29): 1020 nM | CC50 (HT-29): 2060 nM | GI50 (LoVo [3]): 397 nM | TGI (LoVo [3]): 385 nM | CC50 (LoVo [3]): 321 nM | TGI (DU-145): 2200 nM | GI50 (DU-145; read-out: GI50): 1690 nM | CC50 (DU-145): 347 nM | CC50 (HeLa): 1070 nM | CC50 (PANC-1): 2200 nM | CC50 (SK-MEL-28): 1670 nM | CC50 (LNCaP): 2030 nM | LC50 (A549): 1320 nM | GI50 (K562): 2070 nM | TGI (K562): 3760 nM | CC50 (K562): 2560 nM | GI50 [4]: 584 nM | GI50 ([4]; read-out: GI50): 550 nM | CC50 [4]: 975 nM | GI50 [5]: 1280 nM | LC50 (concentration giving 50% net cell kill) [5]: 1140 nM | TGI [5]: 1200 nM | TGI (SK-BR-3): 462 nM | GI50 (SK-BR-3): 539 nM | CC50 (SK-BR-3): 395 nM
